Converted amounts (≈) assume the structure as drawn.
System: Mycobacterium tuberculosis
Experiment: Antitubercular activity against Mycobacterium tuberculosis H37Rv after 2 weeks
Format: functional
Settings: 336 h
Summary of the method: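 Agar proportion method on Middlebrook 7H10 with OADC; compound mixed into agar at 50-56 °C by serial dilution, final 100 to 0.8 µg/mL, poured into quadrant plates. Inoculum in 7H9 broth adjusted to McFarland no. 1, then diluted 10-2; 33 µL per quadrant. Incubated 35 °C, 10% CO2, 2 weeks; MIC read. Ethambutol as positive control.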

SMILES | MIC
CC[C@@H](CO)NCCN[C@@H](CC)CO [ETHAMBUTOL] | 30.6 µM (≈ 6.25 µg/mL)
C=C(C)[C@@H]1CCc2cc(C(C)C)ccc2[C@@]1(C)CCC(=O)OC | 153 µM (≈ 48.1 µg/mL)
COc1cc2oc(-c3ccc(O)cc3)c(OC)c(=O)c2c(O)c1OC [PENDULETIN] | 157 µM (≈ 54.1 µg/mL)
CC(C)=CCC/C(C)=C/CC/C(C)=C/CC/C=C(\C)CC/C=C(\C)CCC=C(C)C [SQUALENE] | 122 µM (≈ 50.1 µg/mL)
CCCCCCCCCCCCCCCCCC(=O)O [STEARIC ACID] | > 300 µM
C=C(C)[C@@H]1CC=C2C=C(C(C)C)CC[C@@H]2[C@@]1(C)CCC(=O)O [CALLICARPIC ACID A] | 238 µM (≈ 72.1 µg/mL)
COc1ccc(-c2oc3cc(OC)c(OC)c(O)c3c(=O)c2OC)cc1O [CASTICIN] | 214 µM (≈ 80.1 µg/mL)
C=C(C)[C@@H]1CCC2=C(C(=O)C=C(C(C)C)C2=O)[C@@]1(C)CCC(=O)O [CALLICARPIC ACID B] | 63.6 µM (≈ 21 µg/mL)
CC[C@H](CC[C@@H](C)[C@H]1CC[C@H]2[C@@H]3CC=C4CC(=O)CC[C@]4(C)[C@H]3CC[C@]12C)C(C)C [BETA-SITOSTENONE] | > 300 µM
C=C(C)[C@@H]1CCC2=C(CCC(C(C)C)=C2)[C@@]1(C)CCC(=O)OC | 38 µM (≈ 12 µg/mL)
COc1ccc(-c2oc3cc(OC)c(OC)c(OC)c3c(=O)c2OC)cc1OC [HEXAMETHOXYFLAVONE] | 179 µM (≈ 72.1 µg/mL)
C=C(C)[C@@H]1CC=C2C=C(C(C)C)CC[C@]2(O)[C@@]1(C)CCC(=O)O [9R-HYDROXYCALLICARPIC ACID A] | 113 µM (≈ 36 µg/mL)
CC(C)c1ccc2c(c1)C(=O)C[C@H]1C(C)(C)CCC[C@]21C | > 300 µM
CCCCCCCCCCCCCC(=O)OCCc1ccc(O)cc1 | > 300 µM
COc1ccc(-c2cc(=O)c3c(O)cc(O)cc3o2)cc1 [ACACETIN] | 282 µM (≈ 80.1 µg/mL)
COc1cc([C@H]2OC[C@@H]3C(=O)OC[C@@H]32)cc(OC)c1O | 257 µM (≈ 72.1 µg/mL)
CC(C)c1ccc2c(c1)CC[C@H]1C(C)(C)C(=O)CC[C@]21C | 148 µM (≈ 42.1 µg/mL)
COc1ccc(-c2oc3cc(OC)c(OC)c(O)c3c(=O)c2OC)cc1OC [ARTEMETIN] | 186 µM (≈ 72.1 µg/mL)

Reference: ChEMBL document CHEMBL1152331, “seco-Abietane diterpenoids, a phenylethanoid derivative, and antitubercular constituents from Callicarpa pilosissima” (2009)
